Experimental data pooled from the literature.
Protocols differ between the studies behind these lines.
Organism: Pseudomonas aeruginosa
Observed: microbial growth

Compound | test | system | conditions | MIC
Cc1cc(/C=C2\Sc3ccccc3N2CCCN2CCCCC2)c2ccccc2[n+]1C.[I-] | broth dilution | ATCCBAA2108 | drug-resistant strain | 64 µg/mL
CCCCCCNC(=S)Nc1cccc(-c2cc(C(=O)OC)no2)c1 | broth dilution | ATCC27853 |  | > 64 µg/mL
C[C@H]1COCCN1c1nc(NCc2cccnc2C(F)(F)F)c2cccnc2n1 | broth dilution | NCTC13437 |  | 64 µg/mL
C[n+]1c(/C=C/c2ccc(O)cc2)cc(/C=C2\Sc3ccccc3N2CCCN2CCOCC2)c2ccccc21.[I-] | broth dilution | ATCCBAA2108 | drug-resistant strain | > 64 µg/mL
COC(=O)c1cc(-c2cccc(NC(=S)Nc3ccccc3)c2)on1 | broth dilution | ATCC27853 |  | > 64 µg/mL
C[C@@H](O)[C@H]1C(=O)N2C(C(=O)O)=C(S[C@@H]3CN[C@H](C(=O)N(C)C)C3)[C@H](C)[C@H]12 |  |  |  | 2 µg/mL
CN[C@@H]1[C@H](O)[C@H](NC)[C@H]2O[C@@]3(O)C(=O)C[C@@H](C)O[C@H]3O[C@@H]2[C@H]1O | broth dilution | PAO1 |  | 100 µg/mL
C[n+]1c(/C=C/c2c[nH]c3ccccc23)cc(/C=C2\Sc3ccccc3N2CCCN2CCOCC2)c2ccccc21.[I-] | broth dilution | ATCCBAA2108 | drug-resistant strain | > 64 µg/mL
CCCCCCCCCCCC(=O)OC[C@H]1O[C@@H](n2cc(C)c(=O)[nH]c2=O)C[C@@H]1OC(=O)c1ccc(C(C)(C)C)cc1 | broth dilution |  |  | 8 µg/mL
CCCCCCC#Cc1cncc(-c2nnc(Sc3ccc([N+](=O)[O-])cc3[N+](=O)[O-])n2C)c1 |  |  |  | ≥ 20 µg/mL
Oc1cc(Cl)ccc1Oc1ccc(Cl)cc1Cl |  |  |  | > 25 µg/mL
COC(=O)c1cc(-c2cccc(NC(=O)Nc3ccccc3F)c2)on1 | broth dilution | ATCC27853 |  | > 64 µg/mL
CC1(C)S[C@@H]2[C@H](NC(=O)C(C(=O)O)c3ccccc3)C(=O)N2[C@H]1C(=O)O (stereo partly shown) |  |  |  | 50 µg/mL
COC(=O)c1cc(-c2cccc(NC(=S)Nc3cc(C(F)(F)F)cc(C(F)(F)F)c3)c2)on1 | broth dilution | ATCC27853 |  | > 64 µg/mL
C[n+]1c(/C=C/c2ccc(O)cc2)cc(/C=C2\Sc3ccccc3N2CCCN2CCCC2)c2ccccc21.[I-] | broth dilution | ATCCBAA2108 | drug-resistant strain | > 64 µg/mL
Nc1nc(-c2ccc(NC(=O)Nc3cccc(-c4c[nH]c(N)n4)c3F)cc2F)c[nH]1 | broth dilution | PAO1 |  | > 200 µM
